Only some compounds are listed: those with a hit (about 5.8% of all), similar ones and a draw of the others.
T cruzi growth: T. cruzi proliferation inhibition; T. cruzi beta-gal in NIH3T3, GalScreen luminescence, 90 h; inhibition, % at 8.34 µM; hit rate 5.9% among 77,000;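 active = mean inhibition above about 93%, with at least 55% of replicates each passing it, limit read from the data, passing the limit was not always enough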
Pf Dd2 growth: inhibitors of Plasmodium falciparum Dd2 growth; P. falciparum Dd2 growth, SYBR Green, 72 h; hits give low values; activity change, % at 10 µM; hit rate 2.3% among 94,000; in the data active = activity change below about -80%
IDH1 R132H inh: IDH1 R132H (human) inhibition; O75874; inhibition, % at 10 µM; IDH1 R132H reductase, diaphorase/resazurin fluorescence, 60 min; hit rate 0.18% among 70,000; AID 624101; in the data active = inhibition above about 34%
GASC1 inh: blocks human GASC-1 (KDM4C) demethylase activity | Q9H3R0 | GST-KDM4C 2-372, H3K9me3 peptide, LANCE TR-FRET | inhibition, % at 12.5 µM | hit rate 0.15% among 96,000;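 active = mean replicate inhibition above about 25%, with at least 55% of replicates also reaching it, limit read from the data, passing the limit was not always enough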
Target sequence (Q9H3R0 2-372 limits assumed): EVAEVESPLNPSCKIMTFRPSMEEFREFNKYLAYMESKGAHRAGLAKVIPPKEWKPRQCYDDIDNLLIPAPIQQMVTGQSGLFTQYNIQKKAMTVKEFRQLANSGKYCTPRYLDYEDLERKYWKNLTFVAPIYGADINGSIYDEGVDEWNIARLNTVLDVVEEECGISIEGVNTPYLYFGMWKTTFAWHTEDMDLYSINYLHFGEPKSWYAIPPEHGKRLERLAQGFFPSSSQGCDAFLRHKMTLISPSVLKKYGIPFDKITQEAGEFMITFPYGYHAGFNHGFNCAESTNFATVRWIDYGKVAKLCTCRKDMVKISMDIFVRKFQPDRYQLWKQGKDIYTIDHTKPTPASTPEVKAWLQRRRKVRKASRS
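reagent = H3K9me3 peptide substrate, Fe(II), 2-oxoglutarate | system = GST-tagged GASC-1 (JMJD2C) catalytic fragment, aa 2-372 | amount = enzyme final amount 10 nM | read-out = Fall in 671/618 emission ratio as inhibition | medium = HEPES buffer, pH 7.5, plus ascorbate | schedule = 30 min reaction, 60 min detection, RT | measured by = LANCE TR-FRET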
Hits are given with their value; - = inactive; ? = inconclusive; . = not tested or not shown.

SMILES | T cruzi growth | Pf Dd2 growth | IDH1 R132H inh | GASC1 inh
CO[C@H]1CN(C)C(=O)c2cc(NC(=O)c3ccc4c(c3)OCO4)ccc2OC[C@@H](C)NC[C@@H]1C | - | - | - | -
C[C@@H]1CCCCO[C@@H](CN(C)S(=O)(=O)c2cn(C)cn2)[C@H](C)CN([C@H](C)CO)C(=O)c2cc(NC(=O)Nc3ccc(C(F)(F)F)cc3)ccc2O1 | - | -88.1 | - | -
COc1ccc(NC(=O)N(C)C[C@@H]2Oc3ccc(NC(=O)CCN4CCOCC4)cc3CC(=O)N([C@@H](C)CO)C[C@H]2C)cc1 | . | - | - | -
C[C@H]1CN([C@@H](C)CO)C(=O)c2cc(Br)cnc2O[C@@H]1CN(C)C(=O)Nc1ccc(F)cc1 | - | - | - | -
COc1ccc(S(=O)(=O)N(C)C[C@H]2Oc3cc(-c4cccc(F)c4)ccc3S(=O)(=O)N([C@H](C)CO)C[C@H]2C)cc1 | . | - | - | -
CO[C@@H]1CN(C)C(=O)c2ccc(NC(=O)c3ccccc3)cc2OC[C@H](C)N(C)C[C@@H]1C | - | . | 89.1 | -
C[C@H](CO)N1C[C@H](C)[C@H](CN(C)Cc2cccc(C(=O)O)c2)Oc2cc(C3=CCCCC3)ccc2S1(=O)=O | - | - | . | -
C[C@@H]1CCCCO[C@H](CN(C)C(=O)Nc2ccc(F)cc2)[C@H](C)CN([C@H](C)CO)C(=O)c2cc(NS(=O)(=O)c3ccccc3)ccc2O1 | - | -91 | - | -
COc1ccc(S(=O)(=O)Nc2ccc3c(c2)C(=O)N([C@@H](C)CO)C[C@@H](C)[C@@H](CN(C)C(=O)Nc2cccc4ccccc24)OCCCC[C@H](C)O3)cc1 | - | -88.5 | - | -
COc1ccc(NC(=O)Nc2ccc3c(c2)CC(=O)N([C@H](C)CO)C[C@H](C)[C@@H](CN(C)Cc2ccc(Oc4ccccc4)cc2)O3)cc1 | - | - | - | -
CCCN(C)C[C@H]1Oc2ncc(C#CC3CC3)cc2C(=O)N([C@H](C)CO)C[C@H]1C | - | -83 | - | -
COc1ccccc1NC(=O)N1C[C@@H]2N[C@H](C1)C2c1ccc(-c2ccc(C#N)cc2)cc1 (stereo not given in full) | . | - | . | -
CC(C)NC(=O)N(C)C[C@H]1Oc2ncc(C#Cc3ccccc3F)cc2C(=O)N([C@@H](C)CO)C[C@@H]1C | - | -82 | - | -
CC(C)c1cn(CC[C@@H]2CC[C@H](N)[C@@H](CO)O2)nn1 | - | - | - | 38
COc1ccc(S(=O)(=O)Nc2ccc3c(c2)C(=O)N([C@H](C)CO)C[C@H](C)[C@@H](CN(C)S(=O)(=O)c2ccc(Cl)cc2)OCCCC[C@H](C)O3)cc1 | - | - | - | -
C[C@H](CO)N1C[C@H](C)[C@H](CN(C)S(=O)(=O)c2ccc([N+](=O)[O-])cc2)OCc2ccccc2-c2c(n(C)c3ccccc23)C1=O | . | -92 | . | -
COc1ccc(S(=O)(=O)Nc2ccc3c(c2)C(=O)N([C@@H](C)CO)C[C@H](C)[C@@H](CN(C)C(=O)c2ccccc2)OCCCC[C@@H](C)O3)cc1 | - | -89 | - | -
C[C@@H]1CN([C@@H](C)CO)S(=O)(=O)c2ccc(-c3ccccc3)cc2O[C@H]1CN(C)Cc1cccnc1 | 103 | - | 66 | -
COc1ccc(-c2ccc(C#N)c(SCC(=O)Nc3cccc(C(F)(F)F)c3)n2)cc1 | . | . | - | .
O=C(C[C@H]1CC[C@@H]2[C@H](COC[C@@H](O)CN2C(=O)Nc2ccc3c(c2)OCO3)O1)N1CCN(c2ccccc2)CC1 | . | -88 | . | -
Cc1cccc(S(=O)(=O)N2CCCCN3[C@H](C2)[C@@H](c2ccc(-c4ccccc4)cc2)[C@@H]3CO)c1 | - | - | . | .
C[C@@H]1CN([C@@H](C)CO)C(=O)c2cc(NC(=O)Nc3cccc4ccccc34)ccc2O[C@@H](C)CCCCO[C@@H]1CN(C)CC1CCCCC1 | - | -88 | - | -
C[C@@H]1CCCCO[C@H](CN(C)C(=O)Nc2ccc(C(F)(F)F)cc2)[C@@H](C)CN([C@H](C)CO)C(=O)c2cc(NC(=O)Nc3ccc(F)cc3)ccc2O1 | ? | - | - | -
O=C(c1cccc(F)c1)N1CC(=O)N2[C@H](CO)[C@H](c3ccc(-c4cccnc4)cc3)[C@H]2C1 | . | -86 | . | -
COc1ccc2c3c(n(C)c2c1)[C@@H](CO)N(Cc1ccccc1)CC31CN(S(=O)(=O)c2ccc(C)cc2)C1 | . | - | . | .
SMILES | T cruzi growth | Pf Dd2 growth | IDH1 R132H inh | GASC1 inh
C[C@H]1CN([C@@H](C)CO)C(=O)Cc2cc(NS(=O)(=O)c3cn(C)cn3)ccc2O[C@H]1CN(C)Cc1ccc(Oc2ccccc2)cc1 | - | - | - | -
CN1[C@@H]2Cn3c(ccc(C4=CCCC4)c3=O)[C@H]1[C@@H](C(=O)N1CCOCC1)[C@@H]2CO | - | - | . | -
CC(C)CC#Cc1ccc2c(c1)O[C@@H](CN(C)C(=O)NC(C)C)[C@H](C)CN([C@@H](C)CO)S2(=O)=O | - | - | 36 | -
Cc1ccc(S(=O)(=O)N[C@@H]2CC[C@H](CC(=O)N3CCc4ccccc4C3)O[C@H]2CO)cc1 | - | - | - | -
Cc1noc(C)c1S(=O)(=O)N(C)C[C@@H]1OCCCC[C@@H](C)Oc2ccc(NC(=O)Nc3ccc(C(F)(F)F)cc3)cc2C(=O)N([C@H](C)CO)C[C@@H]1C | - | - | . | -
CCN1[C@@H]2c3cccc(=O)n3C[C@@H]2[C@@H](CO)[C@@H]1C(=O)N1CCc2ccccc2C1 | - | - | . | -
